Series [1] deals with T1, Catechol O-methyltransferase (Rattus norvegicus) (UniProt P22734).
T1 sequence (whole entry): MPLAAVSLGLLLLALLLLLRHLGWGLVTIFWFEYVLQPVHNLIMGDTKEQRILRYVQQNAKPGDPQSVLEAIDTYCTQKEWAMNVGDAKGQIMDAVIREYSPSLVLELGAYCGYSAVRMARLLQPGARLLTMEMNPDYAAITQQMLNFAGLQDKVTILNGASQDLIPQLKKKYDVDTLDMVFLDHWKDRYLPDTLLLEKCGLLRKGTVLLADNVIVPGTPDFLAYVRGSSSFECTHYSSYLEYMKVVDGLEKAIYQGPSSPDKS
As to the kind of experiment: Competitive inhibition of Sprague-Dawley rat liver COMT assessed as inhibition of methyl group transformation from SAM to DL-epinephrine-7-14C after 10 mins by scintillation spectrophotometric analysis. In outline:
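Partially purified rat liver COMT (calcium phosphate stage). SAM 1.0 mM as methyl donor, Epi-14C 0.05 μCi, epinephrine varied 54-404 μM, 10 min, stopped with borate pH 10.0. Radiolabeled metanephrine and paranephrine extracted with toluene-isoamyl alcohol (3:2) and counted. Reciprocal velocity vs reciprocal epinephrine plots give the inhibition pattern; Ki by Cleland's procedure.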

The next series concerns Mus musculus. As to the kind of experiment: Induction of DL-norepinephrine-7-3H release from ARS HA(ICR)f outbred Swiss albino mouse heart assessed as remaining level at 10 mg/kg, sc after 2 hrs relative to control. Type of series: functional. As to conditions: route subcutaneous. In outline: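 Mice (about 20 g) given 1.0 nmol (5 μCi) Norepi-3H iv by tail vein in isotonic NaCl with heparin. Compound 10 mg/kg sc 1 hr later; saline-injected controls. Hearts removed, homogenized in 10 vol 0.4 N HClO4 and centrifuged; tritium in the supernatant counted. Expressed as % of control, mean of duplicate determinations with five mice each.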

Substrate in series [2]: CC1(C)CNCc2cc(O)c(O)cc21
As to the kind of experiment: (§1) Activity of Sprague-Dawley rat liver COMT using [14CH3]-SAM as methyl group donor after 10 mins by scintillation spectrophotometric analysis. An outline of the steps:
(§2)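 Rat liver COMT (male Sprague-Dawley, 180-200 g) purified through the calcium phosphate stage, approx 50-fold. Test catechol at 50-500 μM as substrate, SAM 1.0 mM with SAM-14CH3 0.05 μCi, 10 min incubation, stopped with borate buffer pH 10.0. O-methylated product extracted into toluene-isoamyl alcohol (3:2) and counted. Km and Vmax from double-reciprocal plots using Cleland's equations.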

Substrate in series [3]: CN1Cc2cc(O)c(O)cc2C(C)(C)C1
Described as §1. In outline:
as §2

Substrate in series [4]: CNC[C@H](O)c1ccc(O)c(O)c1
The series is described as §1. An outline of the steps: as §2

Substrate in series [5]: Oc1cc2c(cc1O)CNCC2
Described as §1. In outline:
as §2

Substrate in series [6]: CC1CN(C)Cc2cc(O)c(O)cc21
The description is as §1. In outline: as §2

Substrate in series [7]: CN1CCc2cc(O)c(O)cc2C1
Described as §1. In outline: as §2

The term Km denotes the concentration of substrate that gives half-maximal velocity. One may read the Vmax as the top rate of the reaction or transport when substrate is in excess.

On to `Br.CN1Cc2cc(O)c(O)cc2C(C)(C)C1`, for which the Kis in series [1] came out at 187 µM. The Activity in the series on Mus musculus came out at 115%.
Consider `Br.CN1CCc2cc(O)c(O)cc2C1`, for which, in series [1], the Kis was determined as 152 µM. Besides, the Activity with Mus musculus worked out at 104%.
With `Br.CC1(C)CNCc2cc(O)c(O)cc21`, the Kis in series [1] is 259 µM. Moreover, the Activity in the series with Mus musculus is 103%.
On the same counts, the results for `Br.CC1CN(C)Cc2cc(O)c(O)cc21` (centres undefined) are 101 µM and 107%.
Regarding `Br.Oc1cc2c(cc1O)CNCC2`, the Kis in series [1] amounted to 196 µM. Further, the Activity with Mus musculus is recorded as 63%.
Consider `C[N+]1(C)CCc2cc(O)c(O)cc2C1.[Br-]`, for which the Kis in series [1] was 191 µM. Besides, the Activity in the series on Mus musculus is given as 43%.

B1: Catechol O-methyltransferase (Rattus norvegicus), P22734 (protein)
chain: MPLAAVSLGLLLLALLLLLRHLGWGLVTIFWFEYVLQPVHNLIMGDTKEQRILRYVQQNAKPGDPQSVLEAIDTYCTQKEWAMNVGDAKGQIMDAVIREYSPSLVLELGAYCGYSAVRMARLLQPGARLLTMEMNPDYAAITQQMLNFAGLQDKVTILNGASQDLIPQLKKKYDVDTLDMVFLDHWKDRYLPDTLLLEKCGLLRKGTVLLADNVIVPGTPDFLAYVRGSSSFECTHYSSYLEYMKVVDGLEKAIYQGPSSPDKS
In the case of B1, the Km was determined as 310 µM in series [2]; 410 µM in series [3]; 398 µM in series [4]; 540 µM in series [5]; 754 µM in series [6]; 670 µM in series [7]. Moreover, the Vmax in series [2] was found to be 17.4 nmol/mg/min; in series [3], 12.1 nmol/mg/min; in series [4], 19.8 nmol/mg/min; in series [5], 15.5 nmol/mg/min; in series [6], 21.2 nmol/mg/min; in series [7], 18.5 nmol/mg/min.

The record behind these values is ChEMBL document CHEMBL3271951, “Synthesis and biological activity of 2- and 4-substituted 6,7-dihydroxy-1,2,3,4-tetrahydroisoquinolines” (1976).
